Measured values published in ChEMBL document CHEMBL4043092, “Neuroprotective and Antineuroinflammatory Effects of Hydroxyl-Functionalized Stilbenes and 2-Arylbenzo[b]furans” (J Med Chem, 2017).
Activity calls are given as the source filed them. The rule behind the calls is not given here.

Tests used:
[1] = test system: Cortical neurone; assay: Neuroprotective activity against glutamate-induced cell death in Sprague-Dawley rat 10 days old neonatal primary cortical neurons assessed as cell death at maximum non toxic concentration pretreated for 2 hrs followed by 30 uM glutamate addition measured after 24 hrs by MTT assay (reference value: 41.22 +/- 3.40%); format: functional
[2] = Anti-inflammatory activity in Sprague-Dawley rat primary mixed glial cells assessed as inhibition of LPS-induced NO production at 50 uM pretreated for 2 hrs followed by LPS addition measured after 48 hrs by Griess assay (reference value: 100%); format: functional, Primary glial cell; set-up: scale not given: the % may be the effect or the level left
[3] = test system: Cortical neurone; assay: Neuroprotective activity against fibril amyloid beta (25 to 35)-induced cell death in Sprague-Dawley rat 5 day old neonatal primary cortical neurons assessed as cell death at maximum non toxic concentration pretreated for 2 hrs followed by 10 uM fibril amyloid beta (25 to 35) addition measured after 48 hrs by MTT assay (reference value: 39.20 +/- 0.88%); format: functional
Outline: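 Rat cortical neurons from pups, papain-dissociated, cytosine arabinoside (5 μM, 1 day) to remove non-neuronal cells, used at DIV5. Vehicle 0.1% DMSO or compound pretreatment before fAβ25–35 (aged 1 week at 37 °C). Viability by MTT reduction: 0.5 mg/mL for 1 h, formazan dissolved in DMSO, OD600. Mean ± SD of three independent experiments.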

[4] = Antioxidant activity assessed as ABTS radical cation scavenging activity by measuring trolox equivalents by spectrophotometric analysis; format: functional
[5] = test system: Cortical neurone; assay: (§1) Neuroprotective activity against fibril amyloid beta (25 to 35)-induced cell death in Sprague-Dawley rat 5 days old neonatal primary cortical neurons assessed as increase in cell viability pretreated for 2 hrs followed by 10 uM fibril amyloid beta (25 to 35) addition measured after 48 hrs by MTT assay; format: functional, cell-based
Outline: (§2)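 Cortical neurons pretreated 2 h with vehicle (0.1% DMSO) or compound at maximum nontoxic concentration. Then exposed at DIV5 to fibrillar Aβ25–35 (10 μM, 48 h) or at DIV10 to glutamate (30 μM, 24 h). MTT 0.5 mg/mL for 1 h, formazan dissolved in DMSO, OD read at 600 nm. Mean ± SD of three independent experiments.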

[6] = biological target: Cytochrome P450 3A4 (Homo sapiens, UniProt P08684); assay: Inhibition of CYP3A4 in human liver microsomes; format: ADME
[7] = test system: Mus musculus; assay: Antialzheimer activity in APPswe/PSEN1dE9 double transgenic C57BL/6J mouse model of Alzheimer's disease assessed as decrease in number of unshredded nestlets at 30 mg/kg/day administered via oral gavage over 60 days by nesting test
[8] = test system: Cortical neurone; assay: (§3) Neuroprotective activity against glutamate-induced cell death in Sprague-Dawley rat 10 days old neonatal primary cortical neurons assessed as increase in cell viability pretreated for 2 hrs followed by 30 uM glutamate addition measured after 24 hrs by MTT assay; format: functional, cell-based; outline: as §2
[9] = test system: Mus musculus; assay: Antialzheimer activity in APPswe/PSEN1dE9 double transgenic C57BL/6J mouse model of Alzheimer's disease assessed as increase in nesting score at 30 mg/kg/day administered via oral gavage over 60 days by nesting test; format: functional, organism-based
Outline: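 Female APP/PS1 C57BL/6J mice, 5 months old, given compound by oral gavage at 30 mg/kg/day for 60 days. Wild-type siblings received vehicle. Two nestlets (about 5 g) placed in the cage 1 h before the dark cycle. Nest score and unshredded nestlet weight recorded. Mean ± SD per group.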

[10] = test system: Cortical neurone; assay: (§4) Neuroprotective activity against glutamate-induced cell death in Sprague-Dawley rat 10 days old neonatal primary cortical neuron assessed as inhibition of glutamate-induced decrease in MAP2 level at 50 uM pretreated for 2 hrs followed by 30 uM glutamate addition measured after 24 hrs by fluorescein isothiocyanate dye-based immunocytochemistry analysis; format: functional
Outline: (§5)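 Cortical neurons at DIV5 (fibrillar Aβ25–35 10 μM, 48 h) or DIV10 (glutamate 30 μM, 24 h), after 2 h with 50 μM compound. Fixed in 4% paraformaldehyde, permeabilized with Triton X-100, blocked with donkey serum. Stained with anti-MAP2 and anti-tau (1:100, overnight at 4 °C), then FITC and RRX secondaries. Integrated density relative to vehicle. Mean ± SEM, n=3.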

[11] = Anti-inflammatory activity in Sprague-Dawley rat primary mixed glial cells assessed as inhibition of LPS-induced NO production pretreated for 2 hrs followed by LPS addition measured after 48 hrs by Griess assay; format: functional, cell-based; details: Glial cell
Outline: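 Mixed cortical glia kept 3 days in DMEM/F12 with 10% FBS, medium changed, 4 more days, then 9 days in Neurobasal/B27 (16 days total). Cultures activated 2 days after medium refresh with 100 ng/mL LPS for 48 h, with compound at maximum nontoxic concentration. Medium nitrite read by Griess reagent at 540 nm against NaNO2 standard. Mean ± SD, three independent experiments.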

[12] = test system: Cortical neurone; assay: as §4, with “fibril amyloid beta (25 to 35)-induced” for “glutamate-induced”, “5” for “10”, “tau protein” for “MAP2”, “10” for “30”, “fibril amyloid beta (25 to 35)” for “glutamate”, “48” for “24”; format: functional; outline: as §5
[13] = test system: Cortical neurone; assay: as §4, with “tau” for “MAP2”; format: functional; outline: as §5
[14] = test system: Cortical neurone; assay: as §3, with “neuron” for “neurons”, “viability at 50 uM” for “viability”, “calcein AM dye-based confocal laser scanning microscopic analysis” for “MTT assay”; format: functional
Outline: (§6)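 Rat pup cortical neurons in Neurobasal/B27, given 5 μM cytosine arabinoside for 1 day. Used at DIV5 for Aβ25–35 fibrils (aged 1 week at 37 °C; 10 μM, 48 h) or DIV10 for glutamate (30 μM, 24 h), after 2 h with 50 μM compound or 0.1% DMSO. Cells loaded with 1 μM calcein AM and ethidium homodimer-1 for 30 min at room temperature, imaged by confocal microscopy. Live-cell count and integrated density expressed relative to vehicle. Mean ± SEM, n=3.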

[15] = test system: Cortical neurone; assay: as §1, with “neuron” for “neurons”, “viability at 50 uM” for “viability”, “calcein AM dye-based confocal laser scanning microscopic analysis” for “MTT assay”; format: functional; outline: as §6
[16] = test system: Cortical neurone; assay: as §4, with “fibril amyloid beta (25 to 35)-induced” for “glutamate-induced”, “5” for “10”, “10” for “30”, “fibril amyloid beta (25 to 35)” for “glutamate”, “48” for “24”; format: functional; outline: as §5

Chain of Cytochrome P450 3A4 (P08684 whole entry): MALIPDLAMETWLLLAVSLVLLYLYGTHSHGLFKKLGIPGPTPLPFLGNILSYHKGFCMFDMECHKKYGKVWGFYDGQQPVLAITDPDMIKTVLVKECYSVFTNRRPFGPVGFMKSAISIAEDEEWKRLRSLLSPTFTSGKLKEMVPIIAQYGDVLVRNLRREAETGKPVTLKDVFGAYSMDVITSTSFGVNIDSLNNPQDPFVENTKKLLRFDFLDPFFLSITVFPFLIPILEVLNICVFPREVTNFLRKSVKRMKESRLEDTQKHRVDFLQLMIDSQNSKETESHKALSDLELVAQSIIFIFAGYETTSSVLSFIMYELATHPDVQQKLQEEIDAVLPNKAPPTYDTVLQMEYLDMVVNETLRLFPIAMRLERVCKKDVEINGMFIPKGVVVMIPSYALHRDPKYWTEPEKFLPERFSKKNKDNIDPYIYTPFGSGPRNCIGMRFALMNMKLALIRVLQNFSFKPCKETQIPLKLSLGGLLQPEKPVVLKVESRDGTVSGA

| Compound | Activity [1] | Activity [2] | Activity [3] | Activity [4] | EC50 [5] | IC50 [6] | Activity [7] | EC50 [8] | Activity [9] | inhibition [10] | EC50 [11] | inhibition [12] | inhibition [13] | Activity [14] | Activity [15] | inhibition [16] |
| --- | --- | --- | --- | --- | --- | --- | --- | --- | --- | --- | --- | --- | --- | --- | --- | --- |
| O=C(O)/C=C/c1ccc(O)c2c1C=Cc1cc(O)c(O)cc1O2 [TOURNEFOLIC ACID B] | 42.43% | 98.77% | 24.66% | 1.27 mMequiv | 35.7 µM | – | – | – | – | – | – | – | – | – | – | – |
| CCOC(=O)/C=C/c1ccc(/C=C/c2cc(O)c(O)c(O)c2)cc1 | 28.05% | 72.93% | 19.23% | 0.14 mMequiv | 40.9 µM | 36.2 µM | inactive | > 50 µM | inactive | Active | 99.2 µM | inactive | Active | Active | Active | – |
| Oc1ccc(-c2cc3cc(Br)cc(O)c3o2)cc1O | 31.45% | 86.85% | 16.95% | 0.06 mMequiv | 36.5 µM | 23.5 µM | – | > 50 µM | – | – | > 100 µM | inactive | – | – | Active | Active |
| COC(=O)/C=C/c1ccc(O)c2c1C=Cc1cc(O)c(O)cc1O2 | 20.38% | 99.63% | 40.12% | 1.48 mMequiv | – | – | – | > 50 µM | – | – | – | – | – | – | – | – |
| CCOC(=O)/C=C/c1cccc(/C=C/c2cc(O)c(O)c(O)c2)c1 | 42.05% | 26.02% | 41.19% | – | > 50 µM | – | – | > 50 µM | – | – | 48.9 µM | – | – | – | – | – |
| Oc1ccc(-c2cc3c(Br)ccc(O)c3o2)cc1O | 40.83% | 61.64% | 4.11% | 0.12 mMequiv | 26.7 µM | – | – | > 0.5 µM | – | – | > 100 µM | inactive | – | – | Active | Active |
| CCOC(=O)/C=C/c1cc(O)c2oc(-c3cc(O)c(O)c(O)c3)cc2c1 | 24.48% | 40.35% | 21.18% | 0.94 mMequiv | 53 µM | 21.7 µM | Active | 33 µM | Active | Active | 56.6 µM | inactive | Active | Active | Active | – |
| CCOC(=O)/C=C/c1ccc(OC)c(O)c1/C=C/c1ccc2c(c1)OCO2 | 49.21% | 70.98% | 38.17% | – | > 50 µM | – | – | > 50 µM | – | – | 67 µM | – | – | – | – | – |
| CCOC(=O)/C=C/c1cc(O)c(O)cc1-c1cc2ccccc2o1 | 21% | 49.61% | 25.45% | 0.01 mMequiv | > 50 µM | 11.2 µM | Active | 46.1 µM | Active | Active | > 100 µM | inactive | Active | Active | Active | – |
| Oc1cc(-c2cc3ccccc3o2)c(Br)c(O)c1O | 41.89% | 24.92% | 42.34% | 0.97 mMequiv | > 20 µM | – | – | > 20 µM | – | – | 39.2 µM | – | – | – | – | – |
| COc1cc(Br)cc(/C=C/c2ccc3c(c2)OCO3)c1O | 45.69% | 48.79% | 45.74% | – | > 10 µM | – | – | > 20 µM | – | – | 84.8 µM | – | – | – | – | – |
| COc1ccc(/C=C/c2cc(C=O)cc(OC)c2O)cc1OC | 37.02% | 27.99% | 48.16% | – | > 50 µM | – | – | > 50 µM | – | – | 43 µM | – | – | – | – | – |
| CCOC(=O)/C=C/c1cc(O)c(O)cc1-c1cc2cccc(O)c2o1 | 43.5% | 38.13% | 31.58% | 0.2 mMequiv | > 50 µM | – | – | > 50 µM | – | – | 82.5 µM | – | – | – | – | – |
